An excerpt weighted towards active compounds, which were near 4.5% of everything screened.
OX1R antag-1 = blocks the human orexin 1 receptor. O43613. inhibition, % at 6.6 µM. OX1R-expressing cells, FRET antagonist read-out. hit rate 1.8% among 330,000; in the data active means inhibition mostly above about 38%, no sharp cut-off; inactive means mostly below about 40%;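 further: 0% = agonist challenge alone and 100% = reference antagonist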
TAAR1 antag = human TAAR1 antagonism; Q96RJ0; CHO RD-HGA16 TAAR1, Fluo-8 calcium fluorescence, antagonist; inhibition, % at 3 µM; hit rate 1.5% among 360,000; AID 624466;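 active means inhibition above a per-plate cutoff, the mean inhibition of test compounds on that plate plus 3 SD, cut at about 49% in these data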;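 further: 0% = DMSO plus EC80 beta-PEA response and 100% = DMSO alone without agonist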
Target sequence (Q96RJ0 whole entry, looked up): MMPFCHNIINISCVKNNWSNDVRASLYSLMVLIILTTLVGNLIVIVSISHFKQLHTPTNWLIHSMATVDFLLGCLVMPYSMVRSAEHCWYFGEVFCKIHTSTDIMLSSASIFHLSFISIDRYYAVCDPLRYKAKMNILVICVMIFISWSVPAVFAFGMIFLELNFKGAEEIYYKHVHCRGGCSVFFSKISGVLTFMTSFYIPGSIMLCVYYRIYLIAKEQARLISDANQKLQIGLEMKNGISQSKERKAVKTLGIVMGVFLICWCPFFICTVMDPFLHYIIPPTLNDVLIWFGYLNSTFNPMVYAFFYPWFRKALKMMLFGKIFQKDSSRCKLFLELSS
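Test system: RD-HGA16 CHO cells with stable hTAAR1 and Gα16 / Probe or stimulus: EC80 β-phenethylamine stimulus / Times: seeding 17-24 h prior, 75-min 37 °C, 30-min RT dye loading / Detection: Fluo-8 calcium-sensitive fluorescence / Read-out basis: % inhibition scaled between DMSO and EC80 PEA controls / Repeats: singlicate, one well per test compound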
TAAR1 agonist = human TAAR1 agonism; CHO RD-HGA16 TAAR1, Fluo-8 calcium fluorescence; vehicle wells 0%, saturating PEA agonist 100%; activation, % at 3 µM; hit rate 0.99% among 360,000;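 active means activation above the mean activation of all test compounds in the run plus 3 SD, cut at about 38% in these data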
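Test system: RD-HGA16 (CHO) cells co-expressing Gα16 and hTAAR1 / Benchmarks: DMSO vehicle as 0%, PEA at EC100 as 100% / Repeats: no replicates (n 1) / Measure: % activation from peak over basal fluorescence ratio, DMSO-to-PEA scaled / Timing: 17-24 h plating, Fluo-8 75 min 37 °C, 30 min RT / Technique: kinetic Fluo-8 calcium fluorescence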
OX1R antag-2 = antagonists of human orexin 1 receptor. CHO/OX1R cells, Fluo-8 calcium fluorescence, orexin A. inhibition, % at 5 µM. O43613. hit rate 0.43% among 330,000;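 active means inhibition above its plate's threshold, mean inhibition of all tested compounds on the plate plus 3 SD, cut at about 37% in these data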;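 further: 0% = orexin A challenge wells and 100% = SB-334867-A antagonist wells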
CHO parental Ca = counter-screen: ATP calcium response change in parental CHO cells; parental CHO-K1, ATP-induced calcium, Fluo-8 fluorescence; hit rate 0.63% among 330,000; inhibition, % at 5.6 µM;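 active means inhibition above that plate's mean sample inhibition plus 3 SD, cut at about 26% in these data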;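 further: 0% = ATP-challenged DMSO wells and 100% = DMSO wells without ATP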
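Material: parental CHO cells / Compound: single nominal dose of 5.6 µM per compound / Signal: Fluo-8 fluorescence / Replicates: singlicate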
GPR7 antagonist = blocks human GPR7 receptor signaling; inhibition, % at 4.4 µM; AID 1861; P48145; hit rate 1.1% among 290,000; GPR7-expressing cells, fluorescence antagonist assay; in the data active means inhibition above about 16%, passing the limit was not always enough;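 further: cells stimulated with the agonist NPW; 0% = agonist with vehicle and 100% = vehicle without agonist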
Target sequence (P48145 whole entry, looked up): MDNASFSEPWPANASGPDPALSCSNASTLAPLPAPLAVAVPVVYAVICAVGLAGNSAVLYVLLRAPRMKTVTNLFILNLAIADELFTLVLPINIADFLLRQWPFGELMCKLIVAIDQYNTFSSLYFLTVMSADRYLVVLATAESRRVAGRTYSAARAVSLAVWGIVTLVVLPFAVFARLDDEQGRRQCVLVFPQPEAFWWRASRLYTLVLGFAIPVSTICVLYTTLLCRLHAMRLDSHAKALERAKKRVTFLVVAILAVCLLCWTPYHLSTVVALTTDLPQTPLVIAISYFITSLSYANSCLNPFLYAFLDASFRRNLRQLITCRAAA
* marks the source's active call; other numbers are inactive results; · = not tested or not shown.

SMILES	OX1R antag-1	TAAR1 antag	TAAR1 agonist	OX1R antag-2	CHO parental Ca	GPR7 antagonist
CC(=O)c1c(C)[nH]c(C(=O)OCC(=O)Nc2cc(Cl)ccc2[N+](=O)[O-])c1C	48*	51*	16	-8	27*	0
CCn1c(SCC(=O)Nc2nc3ccccc3s2)nnc1-c1ccc(OC)cc1	34	-9	17	-2	39*	-7
COc1ccc(Cc2c(C3CCCCC3)nc3cc(C)c(Br)c(C)n23)c(C)c1	·	-8	4	·	·	·
CC(C)(C)c1ccc(S(=O)(=O)NCC2CCN(C(=O)C(=O)c3cccs3)CC2)cc1	·	31	1	·	·	·
CC(C)C[C@H]1CN=C(N(C)C)N1CCc1cccc(F)c1	0	8	14	-29	-4	·
Cc1cc(Nc2cc(F)c(F)c(F)c2)cc(=O)n1-c1cc(F)c(F)c(F)c1	·	-13	1	·	·	·
Cc1sc2ncnc(N3CCN(S(=O)(=O)c4ccc(C(C)(C)C)cc4)CC3)c2c1C	11	0	2	37	51*	·
COC(=O)CSc1nc(-c2ccccc2)nc2ccccc12	74*	24	6	-10	-19	-10
CC(C)(C)NC(=O)CN(C(=O)CNS(=O)(=O)c1ccccc1)c1ccc2c(c1)OCCO2	12	3	0	-23	-6	-1
CCOc1cc(/C=N/Nc2ncnc(Cl)c2N)ccc1O	54	-3	0	17	-3	-5
O=C(NCc1ccccn1)C1CCCN(S(=O)(=O)c2cccc3nsnc23)C1 (centres undefined)	121*	11	0	-21	-4	2
FC(F)(F)c1nc(N2CCCC2)ncc1-c1nnnn1-c1ccc(Cl)cc1	50	6	12	61*	47*	-6
Oc1ccccc1C1=NN(c2ccccc2)C(c2ccc(F)cc2)C1 (centres undefined)	·	-12	2	·	·	-12
O=C(Nc1cccc2ccccc12)c1ccc2sc([C@H]3C[C@H](O)[C@@H](CO)O3)nc2c1	·	25	12	·	·	·
COc1ccc(CCNCc2ccccc2N2CCCC2)cc1	5	-11	11	-34	-20	15
Cc1cccc(C(=O)NC(=S)Nc2ccccc2C(=O)O)c1	8	16	0	-19	-10	-24
COc1cccc(C=NNC(=S)NC2CC3CCC2C3)c1O (centres undefined)	·	-20	0	·	·	·
O=C(Nc1cccc(NC(=O)c2ccc(-c3ccc(Br)cc3)o2)c1)c1ccccc1	31	13	15	-36	-9	7
COc1ccc(CCNC(=O)C(=O)NCC2CCCN2S(=O)(=O)c2cccs2)cc1 (centres undefined)	9	46	18	-27	-18	·
Cc1cc2c(c(=O)o1)[C@@]1(C(=O)N(C)c3ccccc31)C1=C(CCC1=O)O2	·	-17	2	·	·	·
COC(=O)C[C@@H]1C=C[C@@H](NC(=O)NC2CCCC2)[C@@H](CO)O1	·	3	0	·	·	·
CCOC(=O)C1=CCN(S(=O)(=O)c2ccccc2Br)C1c1ccc(F)cc1 (centres undefined)	·	9	0	·	·	·
O=C(NCc1cccs1)c1cc(-c2cccs2)on1	21	25	18	-10	-8	1
O[C@H]1C[C@H](c2ccccc2)N(CC2CCCCC2)C[C@@H]1n1cc(C2CC2)nn1	·	-9	6	·	·	·
OC(COc1ccc(Cl)cc1)CN1CCC(Cc2ccccc2)CC1 (centres undefined)	11	8	41*	-4	-7	2
SMILES	OX1R antag-1	TAAR1 antag	TAAR1 agonist	OX1R antag-2	CHO parental Ca	GPR7 antagonist
CNc1ccccc1C(C)(C)c1cc(-c2cccc(Br)c2)no1	20	14	9	33	45*	-11
COc1ccc(C(=O)Nc2ccc(Cn3ccnc3)cc2)cc1OC	12	1	1	0	-1	-14
CC(=O)Nc1ccc(NC(=O)c2ccc(-c3ccnn3C)c3ccoc23)cc1	·	2	9	·	·	·
CC(C)=CCc1c(O)cc2oc3c(CC=C(C)C)c(O)c(O)c(CC=C(C)C)c3c(=O)c2c1O	37	58*	4	6	-15	·
NC(=O)C1CCN(C2=C(Cl)C(=O)c3ccccc3C2=O)CC1	62*	21	0	3	7	-10
COC(=O)C1=C(C)N(Cc2ccc(C(F)(F)F)cc2)C(=NCc2ccccc2C(F)(F)F)NC1c1ccc(F)cc1 (centres undefined)	·	45	8	·	·	·
CC(C)NC(=O)c1cc(-c2ccc(F)cc2OC(C)C)n[nH]1	·	11	3	·	·	·
COc1ccc(OC)c(NS(=O)(=O)c2ccc(Cl)s2)c1	7	2	3	-7	-3	6
CCCn1c(CNc2ccc(Br)cc2)nc2ccccc21	11	-10	-1	-9	34*	6
CN(C)S(=O)(=O)c1cccc(COC(=O)Cc2c(F)cccc2Cl)c1	32	20	2	-14	45*	0
O=C(O)c1ccccc1NC(=O)C1CCCO1 (centres undefined)	11	-20	-2	4	5	-1
NC(=O)c1ccsc1NC(=O)COC(=O)c1ccc(Cl)c(N)c1	28	53*	14	-3	-21	·
C=CCCN([C@H](CO)Cc1ccccc1)S(=O)(=O)c1ccccc1Br	46*	-1	0	23	-19	·
COc1ccc(C)cc1Nc1n[n+](-c2ccccc2)c(-c2c(Cl)cccc2Cl)s1	44	-1	29	2	38*	26
COc1ccc2nc(NC(=O)CSc3cn[nH]n3)sc2c1	8	11	0	1	-2	10
O=c1ccsn1Cc1ccccc1	23	37	44*	-7	-15	7
CCCOC(=O)c1ccc(OCC(O)Cn2c(C)nc3ccccc32)cc1 (centres undefined)	·	54*	6	·	·	-1
CC1=C(C)/C(=N\OS(=O)(=O)c2ccc(C)cc2)C=CC1=O	82*	52*	6	58*	68*	60*
O=C(COC(=O)c1cc(NS(=O)(=O)c2cccs2)ccc1O)Nc1ccccc1	73*	13	10	-12	-10	-3
O=C(Nc1nc2ccc(F)cc2s1)C1CCN(S(=O)(=O)c2cc([N+](=O)[O-])ccc2Cl)CC1	33	36	4	28	67*	18
COC(=O)[C@]12C[C@H](CC(=O)NCc3ccccc3)C(=O)N(Cc3ccccc3)C1=C[C@H](C(C)(C)C)O[C@@H]2C	·	-39	-1	·	·	·
Cc1ccc(SCC(=O)N(Cc2nc(-c3ccccc3)no2)C(C)C)cc1	63	21	6	35	46*	11
Cc1cc(N2CCN(S(=O)(=O)c3ccc(Cl)cc3)CC2)c2ccccc2n1	30	31	21	24	58*	-5
CC(=O)Nc1ccc(Nc2cc(-c3ccccc3)nc3ncnn23)cc1	23	-14	5	-19	-1	-11
